Source: PMC4714678 (Cancer Science, 2015)
No end group written: not given here.

How the values were obtained:
[1] = previous studies; cited from earlier work
HUVEC = assay: Fluorescence visualization for entry of peptides; assay type: cell-based, human; settings: 25 μg/mL FITC‐conjugated peptide, 3 h, fixed, DAPI
Method in brief: (§1)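 Test peptide FITC-conjugated, or FITC-TAT cell-penetrating peptide, each at 25 μg/mL, applied for 3 h. HUVEC were isolated in-house. BGC-823, PG and HT-29 were grown in RPMI-1640 with 10% FBS at 37°C in 5% CO2. Cells were then fixed in 4% paraformaldehyde, permeabilized with 0.1% NP-40 in PBS, nuclei stained with DAPI (5 ng/mL), washed three times in PBS, and imaged by confocal microscopy.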

[2] = tested on: cancer cells (BGC‐823, PG and HT‐29); assay: Fluorescence visualization for entry of peptides; assay type: cell-based, human; settings: BGC‐823, PG and HT‐29 cells, 25 μg/mL FITC‐conjugated peptide, 3 h, fixed, DAPI
Method in brief: as §1

[3] = tested on: subintestinal vein vessels (SIV) of zebrafish; assay: Transgenic zebrafish embryo angiogenesis assay; assay type: in vivo; settings: doses of the angiogenesis test
[4] = Pre‐clinical toxicology study; assay type: in vivo, mouse, rat and monkey

Compound: ADSGEGDFLAEGGGVR [FpA]
- anti‐angiogenesis activity of synthetic peptide [1]: inactive

Compound: N=C(N)NCCC[C@H](NC(=O)CNC(=S)Nc1ccc2c(c1)C(=O)OC21c2ccc(O)cc2Oc2cc(O)ccc21)C(=O)N[C@@H](CCCCN)C(=O)N[C@@H](CCCCN)C(=O)N[C@@H](CCCNC(=N)N)C(=O)N[C@@H](CCCNC(=N)N)C(=O)N[C@@H](CCC(N)=O)C(=O)N[C@@H](CCCNC(=N)N)C(=O)N[C@@H](CCCNC(=N)N)C(=O)N[C@@H](CCCNC(=N)N)C(=O)NCC(=O)N[C@@H](Cc1ccc(O)cc1)C(=O)O [FITC‐labeled TAT peptide]
- entry into cells (confocal fluorescence) (HUVEC): entered
- entry into cells (confocal fluorescence) [2]: entered

Compound: DSGEGDFLAEGGGVR [fibrinostatin]
- toxicity to zebrafish [3]: no tocixity
- side effects in toxicology study ([4]; pre‐clinical animal models, GLP standards, data not shown): no observable side effects
- margin of safety ([4]; single‐dose acute toxicity testing and repeated‐dose chronic toxicity study in the mouse, rat and monkey): wide margin of safety

Compound: ADSGEGDFLAEGGGVRGPRVVERH [alphastatin]
- anti‐angiogenesis activity of synthetic peptide [1]: showed anti‐angiogenesis activity
